The results in this text go back to ChEMBL document CHEMBL1765089, “A class of 5-benzylidene-2-phenylthiazolinones with high potency as direct 5-lipoxygenase inhibitors” (J Med Chem, 2011).

SMILES strings stand for the structures.

The target of test [1] is T1, Polyunsaturated fatty acid 5-lipoxygenase (Homo sapiens, UniProt P09917).
T1 sequence (P09917 whole entry): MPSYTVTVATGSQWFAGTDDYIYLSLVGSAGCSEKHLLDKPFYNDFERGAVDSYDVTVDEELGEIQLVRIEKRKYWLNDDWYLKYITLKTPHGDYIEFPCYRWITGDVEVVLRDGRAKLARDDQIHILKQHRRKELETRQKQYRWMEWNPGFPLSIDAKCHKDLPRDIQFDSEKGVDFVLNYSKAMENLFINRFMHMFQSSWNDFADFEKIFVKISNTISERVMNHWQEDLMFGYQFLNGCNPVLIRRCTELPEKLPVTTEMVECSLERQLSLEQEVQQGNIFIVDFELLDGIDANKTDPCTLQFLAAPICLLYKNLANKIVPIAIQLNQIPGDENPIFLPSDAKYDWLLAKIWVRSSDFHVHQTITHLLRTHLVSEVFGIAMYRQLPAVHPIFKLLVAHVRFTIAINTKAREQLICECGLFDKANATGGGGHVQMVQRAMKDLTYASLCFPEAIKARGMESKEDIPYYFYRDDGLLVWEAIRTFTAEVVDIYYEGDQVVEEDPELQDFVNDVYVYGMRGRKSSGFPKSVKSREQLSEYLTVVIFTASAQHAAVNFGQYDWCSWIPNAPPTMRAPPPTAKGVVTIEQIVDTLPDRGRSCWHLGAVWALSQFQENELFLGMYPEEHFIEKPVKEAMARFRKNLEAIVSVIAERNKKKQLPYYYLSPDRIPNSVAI
In words: Inhibition of 5-lipoxygenase in S100 supernatant assessed as inhibition of LTB4 production preincubated for 15 mins measured after 10 mins by HPLC method. In short, it runs like this: (§1)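 Cell-free assay using the 100000g supernatant (S100) of human PMNL homogenates. Samples were preincubated with compound, then 5-LO product formation was started with 1 mM CaCl₂ plus 20 μM arachidonic acid. Three increasing concentrations were tested in three to five independent experiments and normalized to DMSO control. IC₅₀ was estimated by linear interpolation around 50% activity.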

Test [2] concerns the target T1, Polyunsaturated fatty acid 5-lipoxygenase. In words: Inhibition of 5-lipoxygenase in human polymorphonuclear leukocytes assessed as inhibition of LTB4 production preincubated for 15 mins measured after 10 mins by HPLC method. Type of test: cell-based. Conditions: pooled result: one value given for 2 cell lines, strains, targets or settings. In short, it runs like this: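 Isolated intact human polymorphonuclear leukocytes were preincubated with compound, then stimulated with 2.5 μM ionophore A23187 plus exogenous arachidonic acid (20 μM) to bypass cPLA₂ substrate supply. Three increasing concentrations were tested in three to five independent experiments and normalized to DMSO control. IC₅₀ was read by linear interpolation around 50% activity, reported as mean with SEM.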

Test [3] has the same target. In words: Inhibition of 5-lipoxygenase in S100 supernatant assessed as inhibition of (5(S)-hydroperoxy-6-trans-8,11,14-cis-eicosatetraenoic acid production preincubated for 15 mins measured after 10 mins by HPLC method. In a few lines:
as §1

Test [4] concerns the target T2, Polyunsaturated fatty acid 5-lipoxygenase (Homo sapiens) (UniProt P09917).
T2 sequence (whole entry): T1 sequence (P09917 whole entry)
In words: Inhibition of 5-lipoxygenase in human polymorphonuclear leukocytes assessed as residual activity at 30 uM relative to control. Type of test: cell-based. In a few lines:
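Intact isolated human PMNL were preincubated with compound, then 5-LO product formation was elicited with 2.5 μM A23187 and 20 μM exogenous arachidonic acid. Activity was expressed relative to DMSO control.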

Test [5] addresses T2, Polyunsaturated fatty acid 5-lipoxygenase (Homo sapiens). In words: Inhibition of 5-lipoxygenase in S100 supernatant assessed as residual activity at 30 uM relative to control. In a few lines: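 PMNL homogenate 100000g supernatant (S100) was preincubated with compound, then stimulated with 1 mM CaCl₂ and 20 μM arachidonic acid. 5-LO product formation was expressed relative to DMSO control.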

For test [6], the target named is T1, Polyunsaturated fatty acid 5-lipoxygenase. In words: Inhibition of 5-lipoxygenase.

One may read the IC50 as the midpoint of a concentration-inhibition curve. In the case of `CCOc1ccc(/C=C2\SC(c3ccccc3)=NC2=O)cc1`, the results for the concentration for half-maximal inhibition (IC50) in test [1], in test [2] and in test [3] were 500 nM, 2000 nM and 500 nM, respectively.
For the compound `COc1cc(/C=C2\SC(c3ccccc3)=NC2=O)cc(Cl)c1O`, the IC50 in test [1] was determined as 3000 nM; in test [2], 9500 nM; in test [3], 3000 nM.
As to `COc1cccc(/C=C2\SC(c3ccc(C)cc3)=NC2=O)c1O`, the IC50 in test [1] worked out at 1300 nM; in test [2] it was 800 nM; in test [3], 1300 nM.
For the compound `COc1ccc(/C=C2\SC(c3ccc(OC)cc3)=NC2=O)cc1`, the half-maximal inhibitory concentration (IC50) in test [1] worked out at 4000 nM; in test [2] it was 320 nM; in test [3], 4000 nM.
Consider `O=C1/C(=C/C=C/c2ccco2)S/C(=N\c2ccccc2)N1c1ccccc1`, for which the Activity in test [4] and in test [5] was above 60% each time. Moreover, the half-maximal inhibitory concentration (IC50) in test [1] was above 30000 nM; in test [2], 30000 nM; in test [3], above 30000 nM.
Take `COc1cc(/C=C2\SC(c3ccccc3)=NC2=O)cc([N+](=O)[O-])c1O`: the IC50 in test [1] was determined as 3000 nM; in test [2] it was 4400 nM; in test [3] it was 3000 nM.
In the case of `COc1ccc(/C=C2\SC(c3ccc(C)cc3)=NC2=O)c(OC)c1OC`, the half-inhibitory concentration (IC50) amounted to 400 nM in test [1], 2450 nM in test [2] and 400 nM in test [3].
For the compound `COc1ccc(OC)c(/C=C2\SC(c3ccc(C)cc3)=NC2=O)c1`, the IC50 in test [1] turned out to be 130 nM; in test [2] it was 350 nM; in test [3], 130 nM.
Take `CCOc1cc(/C=C2\SC(c3ccc(C)cc3)=NC2=O)cc(Cl)c1O`: the half-inhibitory concentration (IC50) in test [1] was determined as 1250 nM; in test [2], 2900 nM; in test [3], 1250 nM.
On to `Cc1ccc(C2=NC(=O)/C(=C/C=C/c3ccccc3)S2)cc1`, for which the figures for the half-inhibitory concentration (IC50) in test [1], in test [2] and in test [3] were 230 nM, 400 nM and 230 nM, respectively.
As for `COc1ccc(/C=C2\SC(c3ccc(C)cc3)=NC2=O)c(OC)c1`, the concentration for half-maximal inhibition (IC50) in test [1] is 980 nM; in test [2] it was 2020 nM; in test [3], 980 nM.
Regarding `COc1ccc(/C=C2\SC(c3ccccc3)=NC2=O)cc1`, the 50% inhibitory concentration (IC50) in test [1] amounted to 150 nM; in test [2] it was 530 nM; in test [3], 150 nM.
On to `O=C1N=C(Nc2ccccc2)S/C1=C\c1ccccc1`, for which the Activity in test [4] and in test [5] was above 60% in each case. Also, the concentration for half-maximal inhibition (IC50) in test [1], in test [2] and in test [3] was above 30000 nM each time.
On to `CC(C)(C)c1ccc(/C=C2\SC(c3ccccc3)=NC2=O)cc1`, for which the IC50 in test [1] was 300 nM; in test [2] it was 910 nM; in test [3] it was 300 nM.
Turning to `COc1ccc(/C=C2\SC(c3ccc(Cl)cc3)=NC2=O)cc1`, the IC50 in test [1] was determined as 90 nM; in test [2] it was 280 nM; in test [3], 90 nM.
`COc1ccc(/C=C2\SC(c3ccc(N)cc3)=NC2=O)cc1`: the IC50 in test [1] was 630 nM; in test [2], 1930 nM; in test [3], 630 nM.
As to `COC(=O)COc1ccc(/C=C2\SC(c3ccc(C)cc3)=NC2=O)cc1`, the results for the IC50 in test [1], in test [2] and in test [3] were 190 nM, 2110 nM and 190 nM, respectively.
Consider `COc1ccc(/C=C2\SC(c3cccc(F)c3)=NC2=O)cc1`, for which the 50% inhibitory concentration (IC50) came to 120 nM in test [1], 240 nM in test [2] and 120 nM in test [3].
Regarding `CN(C)c1ccc(/C=C2\SC(N3CCCCC3)=NC2=O)cc1`, the Activity in test [4] and in test [5] was above 60% in each case. In addition, the IC50 in test [1] is above 30000 nM; in test [2] it was 20000 nM; in test [3], above 30000 nM.
Regarding `COc1cc(/C=C2\SC(c3ccc(C)cc3)=NC2=O)cc(Cl)c1O`, the IC50 in test [1] is 2700 nM; in test [2], above 10000 nM; in test [3] it was 2700 nM.
On to `O=C1N=C(c2ccc(Cl)cc2)S/C1=C\c1ccc(O)cc1`, for which the figures for the concentration for half-maximal inhibition (IC50) in test [1], in test [2] and in test [3] were 110 nM, 400 nM and 110 nM, respectively.
`Cc1ccc(C2=NC(=O)/C(=C/c3ccccc3)S2)cc1`: the IC50 in test [1] was 350 nM; in test [2], 730 nM; in test [3] it was 350 nM.
As for `COc1ccc(/C=C2\SC(c3cccc(C(C)=O)c3)=NC2=O)cc1`, the IC50 in test [1] turned out to be 130 nM; in test [2] it was 380 nM; in test [3], 130 nM.
For `COc1ccc(/C=C2\SC(N3CCCC3)=NC2=O)cc1`, the Activity in test [4] and in test [5] was above 60% in each case. For the same compound, the IC50 in test [1], in test [2] and in test [3] was above 30000 nM throughout.
`COc1ccc(/C=C2\SC(c3ccc(O)cc3)=NC2=O)cc1`: the values for the IC50 in test [1], in test [2] and in test [3] were 650 nM, 1690 nM and 650 nM, respectively.
Regarding `COc1cc(Cl)cc(/C=C2\SC(c3ccccc3)=NC2=O)c1O`, the IC50 in test [1] turned out to be 300 nM; in test [2] it was 650 nM; in test [3], 300 nM.
As for `COc1cccc(/C=C2\SC(c3ccccc3)=NC2=O)c1O`, the IC50 in test [1] was 540 nM; in test [2] it was 480 nM; in test [3] it was 540 nM.
`C/C(=C1/SC(O)=NC1=O)c1cc(-c2ccccc2)c(O)c(-c2ccccc2)c1` came in with an IC50 in test [6] above 10000 nM.
For `COc1ccc(/C=C2\SC(c3ccc(C(C)=O)cc3)=NC2=O)cc1`, the IC50 stood at 110 nM in test [1], 550 nM in test [2] and 110 nM in test [3].
For `COC(=O)COc1ccc(C2=NC(=O)/C(=C/c3ccc(OC)cc3)S2)cc1`, the IC50 was 580 nM in test [1], 860 nM in test [2] and 580 nM in test [3].
Consider `Cc1ccc(/C=C2\SC(Nc3ccc4ccccc4c3)=NC2=O)cc1`, for which the Activity in test [4] and in test [5] was above 60% in each case. Besides, the IC50 in test [1], in test [2] and in test [3] was above 30000 nM in each case.
As for `CCCOc1ccc(/C=C2\SC(N3CCCCCC3)=NC2=O)cc1`, the concentration for half-maximal inhibition (IC50) in test [1] came out at 14000 nM; in test [2] it was 12000 nM; in test [3], 14000 nM.
Consider `Cc1ccc(C2=NC(=O)/C(=C/c3cccc(Cl)c3)S2)cc1`, for which the IC50 in test [1] turned out to be 300 nM; in test [2], 580 nM; in test [3], 300 nM.
As for `O=C1N=C(c2ccccc2)S/C1=C\c1c2ccccc2cc2ccccc12`, the 50% inhibitory concentration (IC50) was determined as 300 nM in test [1], 4300 nM in test [2] and 300 nM in test [3].
For `COc1ccc(/C=C2\SC(c3ccc(C)cc3)=NC2=O)cc1`, the IC50 in test [1] came to 300 nM; in test [2], 660 nM; in test [3] it was 300 nM.
